# The source made the active and inactive calls. The calls are words filed in the database; no cut-off is given here.
# Tests used:
# [1] = tested on: Mus musculus; assay: Antiinflammatory activity in Kunming mouse CFA-induced arthritis model assessed as PGE2 level in serum at 100 mg/kg/day, po for 1 week administered on day 8 post CFA induction by ELISA (reference value: 207 +/- 2.1 ng/L); assay type: functional
# [2] = tested on: Mus musculus; assay: Antioxidant activity in Kunming mouse CFA-induced arthritis model assessed as superoxide dismutase activity in serum at 25 mg/kg/day, po for 1 week administered on day 8 post CFA induction by ELISA (reference value: 66.7 +/- 0.9 U/ml); assay type: functional
# [3] = Antioxidant activity assessed as hydroxyl radical scavenging activity measured 10 mins after H2O2 addition by pyronin B dye based assay; assay type: functional
# Method in brief: (§1)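 In vitro radical scavenging was reported as IC50 (mM) alongside a positive control. Data are mean ± s, n = 6, with experiments run in triplicate.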
# [4] = tested on: Mus musculus; assay: Antiinflammatory activity in Kunming mouse CFA-induced arthritis model assessed as inhibition of paw swelling at 25 mg/kg/day, po for 1 week administered on day 8 post CFA induction measured every 2 days during compound dosing; assay type: functional, organism-based
# Method in brief: (§2)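 Dosing began seven days after the model was established, at 100 mg·kg⁻¹·d⁻¹ (high) or 25 mg·kg⁻¹·d⁻¹ (low). Inhibition of paw swelling was expressed in %, with celecoxib as reference group.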
# [5] = tested on: Mus musculus; assay: Antioxidant activity in Kunming mouse CFA-induced arthritis model assessed as total antioxidant capacity in serum at 100 mg/kg/day, po for 1 week administered on day 8 post CFA induction by ELISA (reference value: 2.9 +/- 0.5 U/ml); assay type: functional
# [6] = Antioxidant activity assessed as superoxide radical scavenging activity measured every 30 secs for 6 mins in presence of superoxide generator pyrogallol; assay type: functional; method in brief: as §1
# [7] = tested on: Mus musculus; assay: Antioxidant activity in Kunming mouse CFA-induced arthritis model assessed as total antioxidant capacity in serum at 25 mg/kg/day, po for 1 week administered on day 8 post CFA induction by ELISA (reference value: 2.9 +/- 0.5 U/ml); assay type: functional
# [8] = Antioxidant activity assessed as ABTS radical scavenging activity after 6 mins by spectrophotometric analysis; assay type: functional; method in brief: as §1
# [9] = tested on: Mus musculus; assay: Antioxidant activity in Kunming mouse CFA-induced arthritis model assessed as malondialdehyde level in serum at 100 mg/kg/day, po for 1 week administered on day 8 post CFA induction by ELISA (reference value: 15.5 +/- 1.1 nmol/ml); assay type: functional
# [10] = tested on: Mus musculus; assay: Antiinflammatory activity in Kunming mouse CFA-induced arthritis model assessed as PGE2 level in serum at 25 mg/kg/day, po for 1 week administered on day 8 post CFA induction by ELISA (reference value: 207 +/- 2.1 ng/L); assay type: functional
# [11] = tested on: Mus musculus; assay: Antiinflammatory activity in Kunming mouse CFA-induced arthritis model assessed as COX-2 level in serum at 25 mg/kg/day, po for 1 week administered on day 8 post CFA induction by ELISA (reference value: 85.3 +/- 0.1 ng/L); assay type: functional
# [12] = tested on: Mus musculus; assay: Antioxidant activity in Kunming mouse CFA-induced arthritis model assessed as malondialdehyde level in serum at 25 mg/kg/day, po for 1 week administered on day 8 post CFA induction by ELISA (reference value: 15.5 +/- 1.1 nmol/ml); assay type: functional
# [13] = Antioxidant activity assessed as DPPH radical scavenging activity incubated for 30 mins in dark; assay type: functional; method in brief: as §1
# [14] = tested on: Mus musculus; assay: Antioxidant activity in Kunming mouse CFA-induced arthritis model assessed as superoxide dismutase activity in serum at 100 mg/kg/day, po for 1 week administered on day 8 post CFA induction by ELISA (reference value: 66.7 +/- 0.9 U/ml); assay type: functional
# [15] = tested on: Mus musculus; assay: Antiinflammatory activity in Kunming mouse CFA-induced arthritis model assessed as COX-2 level in serum at 100 mg/kg/day, po for 1 week administered on day 8 post CFA induction by ELISA (reference value: 85.3 +/- 0.1 ng/L); assay type: functional
# [16] = tested on: Mus musculus; assay: Antiinflammatory activity in Kunming mouse CFA-induced arthritis model assessed as inhibition of paw swelling at 100 mg/kg/day, po for 1 week administered on day 8 post CFA induction measured every 2 days during compound dosing; assay type: functional; method in brief: as §2
# [17] = Solubility of the compound in water; assay type: physicochemical; settings: buffer
# [18] = tested on: Mus musculus; assay: Antiinflammatory activity in Kunming mouse CFA-induced arthritis model assessed as inhibition of paw swelling at 100 mg/kg/day, po for 1 week administered on day 8 post CFA induction measured after day 3 during compound dosing; assay type: functional, organism-based; method in brief: as §2
# [19] = tested on: Mus musculus; assay: Antiinflammatory activity in Kunming mouse CFA-induced arthritis model assessed as COX-2 level in serum at 30 mg/kg/day, po for 1 week administered on day 8 post CFA induction by ELISA (reference value: 85.3 +/- 0.1 ng/L); assay type: functional
# [20] = tested on: Mus musculus; assay: Antiinflammatory activity in Kunming mouse CFA-induced arthritis model assessed as inhibition of paw swelling at 30 mg/kg/day, po for 1 week administered on day 8 post CFA induction measured every 2 days during compound dosing; assay type: functional, organism-based
# [21] = tested on: Mus musculus; assay: Antioxidant activity in Kunming mouse CFA-induced arthritis model assessed as total antioxidant capacity in serum at 30 mg/kg/day, po for 1 week administered on day 8 post CFA induction by ELISA (reference value: 2.9 +/- 0.5 U/ml); assay type: functional
# [22] = tested on: Mus musculus; assay: Antiinflammatory activity in Kunming mouse CFA-induced arthritis model assessed as PGE2 level in serum at 30 mg/kg/day, po for 1 week administered on day 8 post CFA induction by ELISA (reference value: 207 +/- 2.1 ng/L); assay type: functional
# [23] = tested on: Mus musculus; assay: Antioxidant activity in Kunming mouse CFA-induced arthritis model assessed as superoxide dismutase activity in serum at 30 mg/kg/day, po for 1 week administered on day 8 post CFA induction by ELISA (reference value: 66.7 +/- 0.9 U/ml); assay type: functional
# [24] = tested on: Mus musculus; assay: Antioxidant activity in Kunming mouse CFA-induced arthritis model assessed as malondialdehyde level in serum at 30 mg/kg/day, po for 1 week administered on day 8 post CFA induction by ELISA (reference value: 15.5 +/- 1.1 nmol/ml); assay type: functional
structure (smiles),measurement,setting,value
CCCCCCCCCCCCCCCCOc1cc(OC)c(Br)cc1C(C)=O,Activity,[1],150.1 ng/L
same,Activity,[2],73.9 U/ml
same,IC50,[3],0.1 mM
same,inhibition,[4],Active
same,Activity,[5],11.6 U/ml
same,IC50,[6],1.8 mM
same,Activity,[7],6.5 U/ml
same,IC50,[8],4.6 mM
same,Activity,[9],5.8 nmol/mL
same,Activity,[10],189.3 ng/L
same,Activity,[11],63.9 ng/L
same,Activity,[12],7.5 nmol/mL
same,IC50,[13],6.5 mM
same,Activity,[14],76.2 U/ml
same,Activity,[15],64.7 ng/L
same,inhibition in vivo at 100 mg/kg/day,[16],45%
CCOc1cc(OC)ccc1C(C)=O,IC50,[3],35.3 mM
same,IC50,[6],6.6 mM
same,IC50,[8],37.7 mM
same,solubility,[17],Soluble
same,IC50,[13],39.6 mM
CCCCOc1cc(OC)c(Br)cc1C(C)=O,IC50,[3],56.9 mM
same,IC50,[6],38.2 mM
same,IC50,[8],34.1 mM
same,IC50,[13],42.3 mM
COc1ccc(C(C)=O)c(O)c1 [PAEONOL],Activity,[1],137.1 ng/L
same,Activity,[2],62.5 U/ml
same,IC50,[3],0.2 mM
same,inhibition,[4],Active
same,Activity,[5],4.1 U/ml
same,IC50,[6],5.8 mM
same,Activity,[7],4.6 U/ml
same,IC50,[8],16 mM
same,Activity,[9],7.9 nmol/mL
same,Activity,[10],155.5 ng/L
same,Activity,[11],66.2 ng/L
same,Activity,[12],8.9 nmol/mL
same,solubility,[17],Soluble
same,IC50,[13],42.8 mM
same,Activity,[14],68.1 U/ml
same,Activity,[15],61.1 ng/L
same,inhibition,[16],Active
CCCCOc1cc(OC)ccc1C(C)=O,IC50,[3],57.2 mM
same,IC50,[6],15.6 mM
same,IC50,[8],36.3 mM
same,IC50,[13],43.3 mM
CCCCCCCCCCCCCCCCOc1cc(OC)ccc1C(C)=O,Activity,[1],159.4 ng/L
same,Activity,[2],72.1 U/ml
same,IC50,[3],61.5 mM
same,inhibition,[18],Active
same,inhibition,[4],Active
same,Activity,[5],16.9 U/ml
same,IC50,[6],39.4 mM
same,Activity,[7],11.1 U/ml
same,IC50,[8],36.3 mM
same,Activity,[9],8.8 nmol/mL
same,Activity,[10],182.2 ng/L
same,Activity,[11],65.2 ng/L
same,Activity,[12],9.7 nmol/mL
same,IC50,[13],39.4 mM
same,Activity,[14],80.7 U/ml
same,Activity,[15],64.4 ng/L
same,inhibition in vivo at 100 mg/kg/day,[16],65%
CCCCCCCCCCOc1cc(OC)ccc1C(C)=O,IC50,[3],57.4 mM
same,IC50,[6],26.6 mM
same,IC50,[8],41.7 mM
same,IC50,[13],40.1 mM
CCCCCCCCCCOc1cc(OC)c(Br)cc1C(C)=O,IC50,[3],29.7 mM
same,IC50,[6],15 mM
same,IC50,[8],34.7 mM
same,IC50,[13],35.1 mM
CCCCCCCCOc1cc(OC)c(Br)cc1C(C)=O,IC50,[3],38.1 mM
same,IC50,[6],30.9 mM
same,IC50,[8],32 mM
same,IC50,[13],39 mM
Cc1ccc(-c2cc(C(F)(F)F)nn2-c2ccc(S(N)(=O)=O)cc2)cc1 [CELECOXIB],Activity,[19],61.6 ng/L
same,inhibition,[20],Active
same,Activity,[21],6.3 U/ml
same,Activity,[22],135.3 ng/L
same,Activity,[23],78 U/ml
same,Activity,[24],7.3 nmol/mL
CCCCCCCCCCCCOc1cc(OC)ccc1C(C)=O,IC50,[3],65.6 mM
same,IC50,[6],28.5 mM
same,IC50,[8],40.7 mM
same,IC50,[13],37.4 mM
CCCCCCCCOc1cc(OC)ccc1C(C)=O,IC50,[3],69.4 mM
same,IC50,[6],21.2 mM
same,IC50,[8],38.3 mM
same,IC50,[13],40 mM
CCCCCCCCCCCCCCOc1cc(OC)c(Br)cc1C(C)=O,IC50,[3],13.2 mM
same,IC50,[6],6.8 mM
same,IC50,[8],8.7 mM
same,IC50,[13],16.1 mM
Cc1c(C)c2c(c(C)c1O)CCC(C)(C(=O)O)O2 (centres undefined) [TROLOX],IC50,[3],0.2 mM
same,IC50,[6],0.6 mM
same,IC50,[8],0.3 mM
same,IC50,[13],0.2 mM
CCCCCCCCCCCCOc1cc(OC)c(Br)cc1C(C)=O,IC50,[3],23.1 mM
same,IC50,[6],10.6 mM
same,IC50,[8],32.7 mM
same,IC50,[13],29.5 mM
CCCCCCOc1cc(OC)ccc1C(C)=O,IC50,[3],84.4 mM
same,IC50,[6],18 mM
same,IC50,[8],42.1 mM
same,IC50,[13],42.6 mM
COc1cc(O)c(C(C)=O)cc1Br,Activity,[1],142.3 ng/L
same,Activity,[2],76.3 U/ml
same,IC50,[3],3 mM
same,inhibition,[4],Active
same,Activity,[5],6 U/ml
same,IC50,[6],15.6 mM
same,Activity,[7],3.8 U/ml
same,IC50,[8],31.4 mM
same,Activity,[9],6.4 nmol/mL
same,Activity,[10],179.5 ng/L
same,Activity,[11],65.4 ng/L
same,Activity,[12],9.9 nmol/mL
same,IC50,[13],41.8 mM
same,Activity,[14],78.1 U/ml
same,Activity,[15],57.6 ng/L
same,inhibition,[16],Active
CCCCCCOc1cc(OC)c(Br)cc1C(C)=O,IC50,[3],53.1 mM
same,IC50,[6],34 mM
same,IC50,[8],35.7 mM
same,IC50,[13],42.4 mM
CCOc1cc(OC)c(Br)cc1C(C)=O,IC50,[3],57.7 mM
same,IC50,[6],37.9 mM
same,IC50,[8],36 mM
same,solubility,[17],Soluble
same,IC50,[13],46.8 mM
CCCCCCCCCCCCCCOc1cc(OC)ccc1C(C)=O,IC50,[3],57 mM
same,IC50,[6],35.9 mM
same,IC50,[8],38 mM
same,IC50,[13],43.6 mM
